# In ChEMBL document CHEMBL4321820, “Identification and Optimization of Mechanism-Based Fluoroallylamine Inhibitors of Lysyl Oxidase-like 2/3” (J Med Chem, 2019):
# Key:
# [1] = biological target: T1, Amine oxidase [flavin-containing] B (Homo sapiens, UniProt P27338); experiment: Inhibition of recombinant human MAOB expressed in baculovirus infected in BTI cells using benzylamine as substrate preincubated with enzyme for 30 mins followed by substrate addition and measured every 2.5 mins for 30 mins by Amplex-Red oxidation assay
# T1 sequence (P27338 whole entry): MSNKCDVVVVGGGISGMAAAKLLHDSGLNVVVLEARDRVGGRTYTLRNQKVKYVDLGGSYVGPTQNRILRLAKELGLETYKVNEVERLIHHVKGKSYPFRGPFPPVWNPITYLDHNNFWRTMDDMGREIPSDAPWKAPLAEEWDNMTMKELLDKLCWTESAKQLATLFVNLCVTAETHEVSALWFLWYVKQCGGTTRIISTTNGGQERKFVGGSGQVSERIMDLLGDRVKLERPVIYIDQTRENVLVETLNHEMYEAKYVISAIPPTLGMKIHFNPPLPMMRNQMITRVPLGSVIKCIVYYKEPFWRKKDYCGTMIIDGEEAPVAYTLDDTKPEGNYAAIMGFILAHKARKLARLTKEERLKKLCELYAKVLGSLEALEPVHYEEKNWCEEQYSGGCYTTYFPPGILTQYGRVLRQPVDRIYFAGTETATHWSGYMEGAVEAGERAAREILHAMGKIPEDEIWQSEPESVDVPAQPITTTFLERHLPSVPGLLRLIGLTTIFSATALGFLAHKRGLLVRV
# [2] = biological target: T2, Amine oxidase [flavin-containing] A (Homo sapiens, UniProt P21397); experiment: Inhibition of recombinant human MAOA expressed in baculovirus infected in BTI cells using tyramine as substrate preincubated with enzyme for 30 mins followed by substrate addition and measured every 2.5 mins for 30 mins by Amplex-Red oxidation assay
# T2 sequence (P21397 whole entry): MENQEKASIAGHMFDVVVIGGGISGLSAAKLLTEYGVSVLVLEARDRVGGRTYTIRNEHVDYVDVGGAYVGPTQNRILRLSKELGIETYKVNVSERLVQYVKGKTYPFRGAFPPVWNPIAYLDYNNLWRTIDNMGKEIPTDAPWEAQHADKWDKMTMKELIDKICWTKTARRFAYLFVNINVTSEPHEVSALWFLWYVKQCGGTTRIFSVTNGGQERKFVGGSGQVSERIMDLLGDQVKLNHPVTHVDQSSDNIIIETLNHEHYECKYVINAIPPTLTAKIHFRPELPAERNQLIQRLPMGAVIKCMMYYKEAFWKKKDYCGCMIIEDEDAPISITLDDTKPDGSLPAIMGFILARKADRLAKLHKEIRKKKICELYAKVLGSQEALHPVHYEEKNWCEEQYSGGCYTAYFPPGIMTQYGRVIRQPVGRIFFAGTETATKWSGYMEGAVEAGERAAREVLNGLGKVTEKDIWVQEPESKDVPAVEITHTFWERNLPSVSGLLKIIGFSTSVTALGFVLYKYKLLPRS
# [3] = Prodrug conversion in BALB/c mouse plasma assessed as 1-[4-amino-2-fluoro-but-2-enyl]-3-[3-(dimethylsulfamoyl)phenyl]-2-methyl-indole-5-carboxylic acid hydrochloride formation at 20 mg/kg, po administered via gavage by HPLC-MS/MS analysis; type: ADME, organism-based; details: in vivo
# Procedure, shortened: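 Male BALB/c mice dosed by oral gavage at 20 mg/kg (n=3); plasma prodrug and released free acid quantified by LC-MS/MS; each point the mean of 3 animals.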
# [4] = Stability in human plasma assessed as half life; type: ADME, cell-free
# [5] = Oral bioavailability in rat; type: ADME, organism-based; details: in vivo
# Lysyl oxidase homolog 1 = biological target: T3, Lysyl oxidase homolog 1 (Homo sapiens, UniProt Q08397); experiment: Inhibition of recombinant human LOXL1 using putrescine as substrate preincubated with enzyme for 30 mins followed by substrate addition and measured every 2.5 mins for 30 mins by Amplex-Red oxidation assay
# T3 sequence (Q08397 whole entry): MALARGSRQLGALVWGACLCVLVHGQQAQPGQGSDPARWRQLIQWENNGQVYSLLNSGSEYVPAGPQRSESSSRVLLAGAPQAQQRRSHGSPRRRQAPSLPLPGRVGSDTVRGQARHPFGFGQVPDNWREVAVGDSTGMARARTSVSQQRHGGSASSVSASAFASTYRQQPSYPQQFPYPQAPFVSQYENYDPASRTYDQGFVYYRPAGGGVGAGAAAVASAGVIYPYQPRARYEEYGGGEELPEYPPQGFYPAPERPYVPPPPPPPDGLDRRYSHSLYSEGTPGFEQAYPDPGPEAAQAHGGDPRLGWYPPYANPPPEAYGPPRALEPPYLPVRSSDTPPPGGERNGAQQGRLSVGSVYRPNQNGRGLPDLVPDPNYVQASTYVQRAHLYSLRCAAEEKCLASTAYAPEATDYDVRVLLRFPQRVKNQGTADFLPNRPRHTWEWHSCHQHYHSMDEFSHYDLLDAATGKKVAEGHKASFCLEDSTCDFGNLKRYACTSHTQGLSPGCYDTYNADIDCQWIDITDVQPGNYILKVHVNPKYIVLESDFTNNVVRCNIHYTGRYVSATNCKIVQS
# Procedure, shortened: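 Recombinant human LOXL1 expressed and purified from cDNA; 30 min preincubation with compound at 37 °C in urea/borate buffer, then Amplex Red/HRP with 10 mM putrescine; H2O2 fluorescence read every 2.5 min for 30 min at 37 °C.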
# [6] = Stability in rat plasma assessed as half life; type: ADME, cell-free
# [7] = Protein binding in rat plasma; type: ADME, cell-free; details: read-out: PPB (converted)
# Protein-lysine 6-oxidase = biological target: T4, Protein-lysine 6-oxidase (Homo sapiens, UniProt P28300); experiment: Inhibition of LOX in human IMR90 cells using putrescine as substrate preincubated with enzyme for 30 mins followed by substrate addition and measured every 2.5 mins for 30 mins by Amplex-Red oxidation assay; type: cell-based
# T4 sequence (P28300 whole entry): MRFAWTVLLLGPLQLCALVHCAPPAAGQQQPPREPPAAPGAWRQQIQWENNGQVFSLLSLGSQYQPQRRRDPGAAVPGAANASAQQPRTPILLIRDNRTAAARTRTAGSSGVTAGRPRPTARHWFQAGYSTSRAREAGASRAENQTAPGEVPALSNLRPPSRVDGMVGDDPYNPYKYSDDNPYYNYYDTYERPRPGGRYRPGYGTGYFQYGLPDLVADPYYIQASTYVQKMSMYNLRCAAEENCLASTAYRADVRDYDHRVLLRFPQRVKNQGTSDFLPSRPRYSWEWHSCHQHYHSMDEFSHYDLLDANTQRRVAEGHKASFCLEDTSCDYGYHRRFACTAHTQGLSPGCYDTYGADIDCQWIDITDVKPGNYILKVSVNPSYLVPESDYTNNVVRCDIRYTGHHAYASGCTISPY
# Procedure, shortened: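 IMR90 fibroblasts grown in MEM/10% FBS to 80% confluence, then 48-72 h in phenol-red-free 0.1% FBS medium. Conditioned medium concentrated 40-fold (10 kDa). LOX and LOXL2 separated on a 50 kDa filter in 6 M urea/borate, then diluted back to 1.2 M urea. Preincubated 30 min at 37 °C with compound; Amplex Red/HRP/putrescine readout every 2.5 min over 30 min.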
# [8] = Stability in dog plasma assessed as half life; type: ADME, cell-free, Canis lupus familiaris
smiles,measurement,setting,value
Cc1c(-c2cccc(S(=O)(=O)N(C)C)c2)c2ccccc2n1C/C(F)=C/CN.Cl,IC50,[1]; read-out: pIC50 (converted),> 31.6 µM
same,IC50,[2]; read-out: pIC50 (converted),> 31.6 µM
CCOC(=O)c1ccc2c(c1)c(-c1cccc(S(=O)(=O)N(C)C)c1)c(C)n2C/C(F)=C/CN.Cl,Drug metabolism,[3],Metabolite_Detected
Cc1c(-c2cccc(S(=O)(=O)N(C)C)c2)c2cc(C(=O)O)ccc2n1C/C(F)=C/CN.Cl,half-life,[4],> 2 h
same,IC50,[1]; read-out: IC50,> 30 µM
same,bioavailability,[5],< 1%
same,IC50,Lysyl oxidase homolog 1,2.26 µM
same,IC50,[2]; read-out: IC50,> 30 µM
same,half-life,[6],> 2 h
same,fraction unbound,[7],0.12
same,IC50,Protein-lysine 6-oxidase,1.26 µM
same,half-life,[8],> 2 h
